Experimental data reported in ChEMBL document CHEMBL4138211, “Regio- and stereoselective synthesis of dispirooxindole-pyrrolocarbazole hybrids via 1,3-dipolar cycloaddition reactions: Cytotoxic activity and SAR studies” (Eur J Med Chem, 2018).
Active and inactive are the calls of the source. The rule behind the calls is not given here.

Tested on: MCF7
Assay: Induction of apoptosis in human MCF7 cells assessed as membrane blebbing after 24 hrs by brightfield inverted light microscopic analysis
Assay type: functional, cell-based
Settings: not given

Structure (SMILES) | Activity
Cc1ccc2[nH]c3c(c2c1)CC[C@]1(C3=O)[C@@H](c2ccccc2)[C@@H](c2ccccc2)N[C@@]12C(=O)Nc1ccccc12 | inactive
Cc1ccc2[nH]c3c(c2c1)CC[C@]1(C3=O)[C@@H](c2cccs2)[C@@H](c2ccccc2)N[C@@]12C(=O)Nc1ccccc12 | Dose-dependent effect

Tested on: MCF7
Assay: Induction of apoptosis in human MCF7 cells assessed as nuclear fragmentation after 24 hrs by DAPI staining-based fluorescence microscopic analysis
Assay type: functional, cell-based
Settings: not given
Method in brief: (§1)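 Cells plated on glass coverslips and treated for 24 h, then fixed. Permeabilised with 0.2% Triton X-100 for 10 min at room temperature. DAPI applied for 3 min under a coverslip. Nuclei inspected by fluorescence microscopy for condensed chromatin and fragmentation, against untreated cells.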

Structure (SMILES) | Activity
Cc1ccc2[nH]c3c(c2c1)CC[C@]1(C3=O)[C@@H](c2ccccc2)[C@@H](c2ccccc2)N[C@@]12C(=O)Nc1ccccc12 | Active
Cc1ccc2[nH]c3c(c2c1)CC[C@]1(C3=O)[C@@H](c2cccs2)[C@@H](c2ccccc2)N[C@@]12C(=O)Nc1ccccc12 | Active

Tested on: MCF7
Assay: Induction of apoptosis in human MCF7 cells assessed as formation of floating cells after 24 hrs by brightfield inverted light microscopic analysis
Assay type: functional, cell-based
Settings: not given

Structure (SMILES) | Activity
Cc1ccc2[nH]c3c(c2c1)CC[C@]1(C3=O)[C@@H](c2ccccc2)[C@@H](c2ccccc2)N[C@@]12C(=O)Nc1ccccc12 | inactive
Cc1ccc2[nH]c3c(c2c1)CC[C@]1(C3=O)[C@@H](c2cccs2)[C@@H](c2ccccc2)N[C@@]12C(=O)Nc1ccccc12 | Dose-dependent effect

Tested on: MCF7
Assay: Induction of apoptosis in human MCF7 cells by acridine orange/ethidium bromide staining-based fluorescence microscopic analysis
Assay type: functional, cell-based
Settings: not given
Method in brief: (§2)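 Treated cells collected and washed in PBS (pH 7.2). Stained with a 1:1 AO/EtBr mixture (each dye […] in water) and held 2 min. Washed twice in PBS and viewed by fluorescence microscopy at 400× with 480 nm excitation. Green intact-membrane cells distinguished from orange/red membrane-damaged cells.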

Structure (SMILES) | Activity
Cc1ccc2[nH]c3c(c2c1)CC[C@]1(C3=O)[C@@H](c2ccccc2)[C@@H](c2ccccc2)N[C@@]12C(=O)Nc1ccccc12 | inactive
Cc1ccc2[nH]c3c(c2c1)CC[C@]1(C3=O)[C@@H](c2cccs2)[C@@H](c2ccccc2)N[C@@]12C(=O)Nc1ccccc12 | Active

Tested on: A549
Assay: Induction of apoptosis in human A549 cells assessed as cell shrinkage after 24 hrs by brightfield inverted light microscopic analysis
Assay type: functional, cell-based
Settings: not given

Structure (SMILES) | Activity
Cc1ccc2[nH]c3c(c2c1)CC[C@]1(C3=O)[C@@H](c2ccccc2)[C@@H](c2ccccc2)N[C@@]12C(=O)Nc1ccccc12 | inactive
Cc1ccc2[nH]c3c(c2c1)CC[C@]1(C3=O)[C@@H](c2cccs2)[C@@H](c2ccccc2)N[C@@]12C(=O)Nc1ccccc12 | Dose-dependent effect

Tested on: MCF7
Assay: Induction of apoptosis in human MCF7 cells assessed as damaged cell membranes by acridine orange/ethidium bromide staining-based fluorescence microscopic analysis
Assay type: functional
Settings: not given
Method in brief: as §2

Structure (SMILES) | Activity
Cc1ccc2[nH]c3c(c2c1)CC[C@]1(C3=O)[C@@H](c2ccccc2)[C@@H](c2ccccc2)N[C@@]12C(=O)Nc1ccccc12 | inactive
Cc1ccc2[nH]c3c(c2c1)CC[C@]1(C3=O)[C@@H](c2cccs2)[C@@H](c2ccccc2)N[C@@]12C(=O)Nc1ccccc12 | Active

Tested on: A549
Assay: Induction of apoptosis in human A549 cells assessed as nuclear fragmentation after 24 hrs by DAPI staining-based fluorescence microscopic analysis
Assay type: functional, cell-based
Settings: not given
Method in brief: as §1

Structure (SMILES) | Activity
Cc1ccc2[nH]c3c(c2c1)CC[C@]1(C3=O)[C@@H](c2ccccc2)[C@@H](c2ccccc2)N[C@@]12C(=O)Nc1ccccc12 | inactive
Cc1ccc2[nH]c3c(c2c1)CC[C@]1(C3=O)[C@@H](c2cccs2)[C@@H](c2ccccc2)N[C@@]12C(=O)Nc1ccccc12 | Active

Tested on: MCF7
Assay: Induction of apoptosis in human MCF7 cells assessed as chromatin condensation after 24 hrs by DAPI staining-based fluorescence microscopic analysis
Assay type: functional, cell-based
Settings: not given
Method in brief: as §1

Structure (SMILES) | Activity
Cc1ccc2[nH]c3c(c2c1)CC[C@]1(C3=O)[C@@H](c2ccccc2)[C@@H](c2ccccc2)N[C@@]12C(=O)Nc1ccccc12 | Active

Tested on: MCF7
Assay: Induction of apoptosis in human MCF7 cells assessed as nuclear condensation by acridine orange/ethidium bromide staining-based fluorescence microscopic analysis
Assay type: functional, cell-based
Settings: not given
Method in brief: as §2

Structure (SMILES) | Activity
Cc1ccc2[nH]c3c(c2c1)CC[C@]1(C3=O)[C@@H](c2ccccc2)[C@@H](c2ccccc2)N[C@@]12C(=O)Nc1ccccc12 | inactive
Cc1ccc2[nH]c3c(c2c1)CC[C@]1(C3=O)[C@@H](c2cccs2)[C@@H](c2ccccc2)N[C@@]12C(=O)Nc1ccccc12 | Active

Tested on: MCF7
Assay: Induction of apoptosis in human MCF7 cells assessed as cell shrinkage after 24 hrs by brightfield inverted light microscopic analysis
Assay type: functional, cell-based
Settings: not given

Structure (SMILES) | Activity
Cc1ccc2[nH]c3c(c2c1)CC[C@]1(C3=O)[C@@H](c2ccccc2)[C@@H](c2ccccc2)N[C@@]12C(=O)Nc1ccccc12 | inactive
Cc1ccc2[nH]c3c(c2c1)CC[C@]1(C3=O)[C@@H](c2cccs2)[C@@H](c2ccccc2)N[C@@]12C(=O)Nc1ccccc12 | Dose-dependent effect

Tested on: A549
Assay: Induction of apoptosis in human A549 cells assessed as formation of floating cells after 24 hrs by brightfield inverted light microscopic analysis
Assay type: functional, cell-based
Settings: not given

Structure (SMILES) | Activity
Cc1ccc2[nH]c3c(c2c1)CC[C@]1(C3=O)[C@@H](c2ccccc2)[C@@H](c2ccccc2)N[C@@]12C(=O)Nc1ccccc12 | inactive
Cc1ccc2[nH]c3c(c2c1)CC[C@]1(C3=O)[C@@H](c2cccs2)[C@@H](c2ccccc2)N[C@@]12C(=O)Nc1ccccc12 | Dose-dependent effect

Tested on: MCF7
Assay: Antiproliferative activity against human MCF7 cells after 48 hrs by MTT assay
Assay type: functional, cell-based
Settings: not given
Method in brief: (§3)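 Cells grown 1×10⁴/well for 48 h to about 75% confluence. Medium then replaced with fresh medium containing serially diluted compounds, followed by a further 48 h. MTT added for 4 h at 37 °C and formazan dissolved in DMSO for 10 min. OD read at 620 nm. IC50 taken from the viability–concentration survival curve. Three independent experiments, each in triplicate.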

Structure (SMILES) | Activity
Cc1ccc2[nH]c3c(c2c1)CC[C@]1(C3=O)[C@@H](c2ccccc2)[C@@H](c2ccccc2)N[C@@]12C(=O)Nc1ccccc12 | Dose-dependent effect
Cc1ccc2[nH]c3c(c2c1)CC[C@]1(C3=O)[C@@H](c2cccs2)[C@@H](c2ccccc2)N[C@@]12C(=O)Nc1ccccc12 | Dose-dependent effect

Same assay, conditions: MCF7, 48 h

IC50 [µM] | Structure (SMILES)
19 | Cc1ccc2[nH]c3c(c2c1)CC[C@]1(C3=O)[C@@H](c2ccccc2)[C@@H](c2ccccc2)N[C@@]12C(=O)Nc1ccccc12
14 | Cc1ccc2[nH]c3c(c2c1)CC[C@]1(C3=O)[C@@H](c2cccs2)[C@@H](c2ccccc2)N[C@@]12C(=O)Nc1ccccc12

Tested on: A549
Assay: Induction of apoptosis in human A549 cells assessed as membrane blebbing after 24 hrs by brightfield inverted light microscopic analysis
Assay type: functional, cell-based
Settings: not given

Structure (SMILES) | Activity
Cc1ccc2[nH]c3c(c2c1)CC[C@]1(C3=O)[C@@H](c2ccccc2)[C@@H](c2ccccc2)N[C@@]12C(=O)Nc1ccccc12 | inactive
Cc1ccc2[nH]c3c(c2c1)CC[C@]1(C3=O)[C@@H](c2cccs2)[C@@H](c2ccccc2)N[C@@]12C(=O)Nc1ccccc12 | Dose-dependent effect

Tested on: A549
Assay: Induction of apoptosis in human A549 cells by acridine orange/ethidium bromide staining-based fluorescence microscopic analysis
Assay type: functional, cell-based
Settings: not given
Method in brief: as §2

Structure (SMILES) | Activity
Cc1ccc2[nH]c3c(c2c1)CC[C@]1(C3=O)[C@@H](c2ccccc2)[C@@H](c2ccccc2)N[C@@]12C(=O)Nc1ccccc12 | inactive
Cc1ccc2[nH]c3c(c2c1)CC[C@]1(C3=O)[C@@H](c2cccs2)[C@@H](c2ccccc2)N[C@@]12C(=O)Nc1ccccc12 | Active

Tested on: A549
Assay: Antiproliferative activity against human A549 cells after 48 hrs by MTT assay
Assay type: functional, cell-based
Settings: not given
Method in brief: as §3

Structure (SMILES) | Activity
Cc1ccc2[nH]c3c(c2c1)CC[C@]1(C3=O)[C@@H](c2ccccc2)[C@@H](c2ccccc2)N[C@@]12C(=O)Nc1ccccc12 | Dose-dependent effect
Cc1ccc2[nH]c3c(c2c1)CC[C@]1(C3=O)[C@@H](c2cccs2)[C@@H](c2ccccc2)N[C@@]12C(=O)Nc1ccccc12 | Dose-dependent effect

Same assay, conditions: A549, 48 h

IC50 [µM] | Structure (SMILES)
18 | Cc1ccc2[nH]c3c(c2c1)CC[C@]1(C3=O)[C@@H](c2ccccc2)[C@@H](c2ccccc2)N[C@@]12C(=O)Nc1ccccc12
15 | Cc1ccc2[nH]c3c(c2c1)CC[C@]1(C3=O)[C@@H](c2cccs2)[C@@H](c2ccccc2)N[C@@]12C(=O)Nc1ccccc12
